The source of these data is ChEMBL document CHEMBL4814013, “Scaffold repurposing of fendiline: Identification of potent KRAS plasma membrane localization inhibitors” (Eur J Med Chem, 2021).

In test [1] the test system is MDCK. As to the kind of experiment: Inhibition of ASM in dog MDCK cells co-expressing recombinant full length mGFP-tagged KRAS G12V mutant and mCherry-CAAX assessed as reduction in plasma membrane localization of KRAS mutant incubated for 48 hrs by confocal microscopic analysis relative to control. In kind it is cell membranes. The settings on record: Canis lupus familiaris. The method, boiled down: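 MDCK cells stably co-expressing mGFP-KRAS G12V or mGFP-LactC2 with mCherry-CAAX (HRAS 179–189 C181S/C184S) grown on coverslips in DMEM/10% FBS. Treated 48 h with 0.1% DMSO or graded drug, fixed in 4% paraformaldehyde, then quantitative confocal imaging. Mislocalization scored as the Manders fraction of mCherry-CAAX co-localizing with the GFP probe. IC50 and Emax from three independent experiments.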

Test [2] can be described thus: Antiproliferative activity against human MPANC96 cells expressing KRAS mutant assessed as reduction in cell growth incubated for 72 hrs by CyQuant proliferation assay. It counts as functional, cell-based. The settings on record: MPANC96, 72 h. The method, boiled down: (§1)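 Cells seeded in 96-well plates; after 24 h fresh growth medium with 0.1% DMSO vehicle or drug added (highest dose 30 µM for cancer lines), grown 72 h at 37 °C, 5% CO2. Live cell number measured by CyQUANT fluorescence. IC50 from three independent experiments. MEFs were isogenic lines carrying oncogenic BRAF or KRAS.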

Test [3] has as its system NCI-H23. Put plainly: Antiproliferative activity against human NCI-H23 cells expressing mutant KRAS assessed as reduction in cell growth incubated for 72 hrs by CyQuant proliferation assay. Particulars: NCI-H23, 72 h. It counts as functional, cell-based. The method, boiled down: as §1
The test system of test [4] is NCI-H522. Put plainly: Antiproliferative activity against human NCI-H522 cells expressing wild type KRAS assessed as reduction in cell growth incubated for 72 hrs by CyQuant proliferation assay. In kind it is functional, cell-based. The settings on record: NCI-H522, 72 h. The method, boiled down: as §1
The test system of test [5] is Caco-2. As to the kind of experiment: Antiproliferative activity against human Caco-2 cells expressing wild type KRAS assessed as reduction in cell growth incubated for 72 hrs by CyQuant proliferation assay. The settings on record: Caco-2, 72 h. It counts as functional, cell-based. The method, boiled down: as §1
The subject of test [6] is HEC-1B cell line. Put plainly: Antiproliferative activity against human HEC-1B cells expressing mutant KRAS assessed as reduction in cell growth incubated for 72 hrs by CyQuant proliferation assay. In kind it is functional, cell-based. The method, boiled down: as §1
The subject of test [7] is Ishikawa. Put plainly: Antiproliferative activity against human Ishikawa cells expressing wild type KRAS assessed as reduction in cell growth incubated for 72 hrs by CyQuant proliferation assay. It counts as functional, cell-based. The method, boiled down:
as §1

A short description of test [8]: Antiproliferative activity against human MOH cells expressing KRAS mutant assessed as reduction in cell growth incubated for 72 hrs by CyQuant proliferation assay. In kind it is functional, cell-based. The method, boiled down:
as §1

Test [9] has as its system MIA PaCa-2. As to the kind of experiment: Antiproliferative activity against human MIA PaCa-2 cells expressing KRAS mutant assessed as reduction in cell growth incubated for 72 hrs by CyQuant proliferation assay. The settings on record: MIA PaCa-2, 72 h. In kind it is functional, cell-based. The method, boiled down:
as §1

The test system of test [10] is BXPC-3. As to the kind of experiment: Antiproliferative activity against human BXPC-3 cells expressing wild type KRAS assessed as reduction in cell growth incubated for 72 hrs by CyQuant proliferation assay. It counts as functional, cell-based. Particulars: BXPC-3, 72 h. The method, boiled down: as §1
The subject of test [11] is HEC-1-A. Put plainly: Antiproliferative activity against human HEC-1-A cells expressing mutant KRAS assessed as reduction in cell growth incubated for 72 hrs by CyQuant proliferation assay. In kind it is functional, cell-based. The method, boiled down: as §1
Test [12] concerns SK-CO-1. Put plainly: Antiproliferative activity against human SK-CO-1 cells expressing mutant KRAS assessed as reduction in cell growth incubated for 72 hrs by CyQuant proliferation assay. It counts as functional, cell-based. Particulars: SK-CO-1, 72 h. The method, boiled down: as §1
Test [13] deals with MDCK. As to the kind of experiment: Cytotoxicity against dog MDCK cells at 30 uM. In kind it is functional, cell-based. Particulars: Canis lupus familiaris.
Test [14] concerns NCI-H1299. As to the kind of experiment: Antiproliferative activity against human NCI-H1299 cells expressing wild type KRAS assessed as reduction in cell growth incubated for 72 hrs by CyQuant proliferation assay. It counts as functional, cell-based. Particulars: NCI-H1299, 72 h. The method, boiled down:
as §1

Test [15] has as its system NCI-H1975. Put plainly: Antiproliferative activity against human NCI-H1975 cells expressing wild type KRAS assessed as reduction in cell growth incubated for 72 hrs by CyQuant proliferation assay. It counts as functional, cell-based. Particulars: NCI-H1975, 72 h. The method, boiled down: as §1

The source made the active and inactive calls. The rule behind the calls is not given here.

For `COc1ccc([C@@H](C)N(CC=C(c2ccccc2)c2ccccc2)CC=C(c2ccccc2)c2ccccc2)cc1`, the Emax in [1] turned out to be 0.74. Besides, the half-inhibitory concentration (IC50) in test [2], in [3], in test [4], in test [5], in [6] and in test [7] was above 30 µM in each case. Further, the IC50 in [8], in [9], in test [10], in test [11], in test [12] and in [14] was above 30 µM in each case. Also, the IC50 in test [15] was above 30 µM. The outcome in test [13] was inactive.
